We go through seven compounds from publication PMC3700226 (Organic & Biomolecular Chemistry, 2012).

Test [1] has as its system HT1080 cells. The test can be described thus: Luminescent cell viability assay. It is filed as cell-based, human. The conditions noted are these: ratio of 72 h IC50 values, WI-38 = 1.0. A digest of the protocol:
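HeLa, HT1080, U2OS and WI-38 cells were grown in DMEM with 10% FCS. Cells were plated at 4000 per well and left 24 h, then serially diluted test compound (0–40 μM) was added. Viability was read by CellTiter-Glo luminescence after 72 h, 20 min after reagent addition at rt, in triplicate. IC50 values were determined separately for HT1080 and for WI-38.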

Test [2] has as its system HT1080 cells. The test can be described thus: β-Galactosidase senescence assay. The format is cell-based, human. The conditions noted are these: HT1080, 8 days of incubation at respective IC50. A digest of the protocol:
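HT1080 cells were treated 4 d with test compound at its IC50, or untreated, then reseeded at 4000 per chamber-slide well for another 4 d of treatment. Cells were fixed in 2% formaldehyde/0.2% glutaraldehyde for 15 min. They were stained 16 h at 37 °C with 1 mg ml−1 X-gal in pH 6.0 citrate/phosphate buffer containing ferro/ferricyanide for senescence-associated β-galactosidase.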

Test [3] has as its system telomeric 3′ G-overhang in HT1080 cells. The test is described as follows: Non-denaturing hybridization assay of telomeric G-overhang. It is filed as cell-based, human. The following applies: HT1080, respective IC50, time course of 12 days.
For test [4], the system named is HeLa, HT1080, U2OS and WI-38 cells. The test is described as follows: Luminescent cell viability assay, panel of four human cell lines. The format is cell-based. The following applies: 3 days of exposure; concentrations up to 40 µM.
Test [5] concerns HT1080 cells. The test is described as follows: Long-term growth assay. It is filed as cell-based, human. The conditions noted are these: HT1080, incubated at respective IC50 over 30 days. Put shortly:
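HT1080 cells were seeded at 300000 per T-25 flask with test compound at its IC50, or untreated. Every 3–4 days cells were split, counted with a haemocytometer and reseeded at 300000. Population doublings were calculated as PD = ln(n1/n2)/ln2 and run in triplicate. Dead cells were counted at each time point by trypan blue exclusion.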

In test [6] the test system is human telomeric G-quadruplex-forming sequence (H-Telo). The test can be described thus: FRET-melting assay, H-Telo. It is filed as binding. The following applies: 1 µM compound, 200 nM oligonucleotide, 60 mM potassium cacodylate pH 7.4. Put shortly:
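Dual FAM/TAMRA-labelled H-Telo oligonucleotide was annealed at 400 nM (94 °C for 10 min, then cooled to rt at 0.1 °C min−1). It was mixed with test compound in 60 mM potassium cacodylate, pH 7.4, at 200 nM final oligonucleotide. Fluorescence was read with excitation at 483 nm and emission at 533 nm. Melting-temperature shift was measured in triplicate.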

Turning to `NCCOc1cc(C(=O)Nc2cc(OCCN)c3ccccc3n2)nc(C(=O)Nc2cc(OCCN)c3ccccc3n2)c1` [Compound 1, pyridostatin], the “Selectivity ratio HT1080 over WI-38” value in the test with HT1080 cells [1] turned out to be 18.5.
For the compound `NCCOc1cc(C(=O)Nc2cc(OCCN3CCCC3)c3ccccc3n2)nc(C(=O)Nc2cc(OCCN3CCCC3)c3ccccc3n2)c1` [Compound 9], the “Senescent cells (β-galactosidase staining)” value (from here on “Senescent cells”) with HT1080 cells [2] is recorded as “presence of senescent cells”.
With `O=C(Nc1cc(OCCN2CCCC2)c2ccccc2n1)c1cc(OCCN2CCCC2)cc(C(=O)Nc2cc(OCCN3CCCC3)c3ccccc3n2)n1` [Compound 10], the “Senescent cells” value with HT1080 cells [2] is listed as “presence of senescent cells”. Moreover, the “Kinetics of G-overhang degradation (in words)” value in test [3] is given as “most potent to induce an early effect”.
On to `COc1cc(C(=O)Nc2cc(OC)c3ccccc3n2)nc(C(=O)Nc2cc(OC)c3ccccc3n2)c1` [Compound 14], for which the “Growth inhibition against the panel of cell lines (in words)” value in test [4] is on record as “did not exhibit growth inhibitory properties”.
Take `O=C(Nc1cc(OCCN2CCCC2)c2ccccc2n1)c1cc(Cl)cc(C(=O)Nc2cc(OCCN3CCCC3)c3ccccc3n2)n1` [Compound 17]: the “Senescent cells” value with HT1080 cells [2] is recorded as “presence of senescent cells”. Besides, the “Kinetics of G-overhang degradation (in words)” value in test [3] is reported as “most potent to induce an early effect”.
Take `NCCOc1cc(NC(=O)c2cc(OCc3ccc(F)cc3)cc(C(=O)Nc3cc(OCCN)c4ccccc4n3)n2)nc2ccccc12` [Compound 20]: the “Exposure time after which flattening of the population doubling curve started” value with HT1080 cells [5] was determined as 19 days. The “FRET ΔTm, H-Telo” value in test [6] was determined as 8.8 K.
On to `O=C(Nc1cc(OCCN2CCCC2)c2ccccc2n1)c1cc(OCc2ccc(F)cc2)cc(C(=O)Nc2cc(OCCN3CCCC3)c3ccccc3n2)n1` [Compound 21], for which, in test [6], the “FRET ΔTm, H-Telo” value turned out to be 4.3 K.
